# CHO parental Ca = ATP-evoked calcium signal inhibitors, parental CHO, primary screen, counter-screen for OX1R antagonist project, cell-based, fluorescence, Fluo-8 calcium dye | 330,000 compounds, 0.63% hits | parental CHO-K1, ATP-induced calcium, Fluo-8 fluorescence | inhibition, % at 5.6 µM;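 active means inhibition above that plate's mean sample inhibition plus 3 SD, cut at about 26% in these data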
#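 Material – parental CHO cells · Reagent – ATP stimulus · Compound – single nominal dose of 5.6 µM per compound · Detection – Fluo-8 fluorescence · Read-out basis – percent inhibition of calcium signal · Controls – ATP-challenged DMSO wells low, unchallenged DMSO wells high · Repeats – no replicates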
# GPR7 antagonist = GPR7 receptor antagonists, primary screen, cell-based, fluorescence, single concentration. GPR7-expressing cells, fluorescence antagonist assay. inhibition, % at 4.4 µM. 290,000 compounds, 1.1% hits. Neuropeptides B/W receptor type 1 (Homo sapiens), P48145. AID 1861, 2009; in the data active means inhibition above about 16%, passing the limit was not always enough;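 further: cells stimulated with the agonist NPW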
# Target sequence (P48145 whole entry, looked up): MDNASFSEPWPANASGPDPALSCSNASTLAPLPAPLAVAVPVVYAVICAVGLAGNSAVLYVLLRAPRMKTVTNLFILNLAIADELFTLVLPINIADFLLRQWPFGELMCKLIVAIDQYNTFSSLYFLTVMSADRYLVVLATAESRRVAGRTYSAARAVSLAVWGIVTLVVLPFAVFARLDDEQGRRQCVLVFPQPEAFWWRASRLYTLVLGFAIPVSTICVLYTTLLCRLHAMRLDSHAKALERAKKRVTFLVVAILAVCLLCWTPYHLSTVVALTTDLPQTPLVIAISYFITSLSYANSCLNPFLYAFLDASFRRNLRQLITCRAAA
# GalR3 antag = GalR3 antagonists in HEK293 cells, primary screen, cell-based, fluorescence readout; inhibition, % at 3 µM; Galanin receptor type 3 (Homo sapiens), O60755; HEK293 GalR3-CNG cAMP membrane potential fluorescence; galR3 body fused to GalR1 C-terminus; 360,000 compounds, 0.44% hits;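 active means inhibition above the screen-wide average plus 3 SD, cut at about 13% in these data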;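 further: forskolin and galanin both at EC90 stimulate the cells; cAMP rise reported by CNG channel membrane potential dye signal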
# Target sequence (O60755 1-299 limits assumed): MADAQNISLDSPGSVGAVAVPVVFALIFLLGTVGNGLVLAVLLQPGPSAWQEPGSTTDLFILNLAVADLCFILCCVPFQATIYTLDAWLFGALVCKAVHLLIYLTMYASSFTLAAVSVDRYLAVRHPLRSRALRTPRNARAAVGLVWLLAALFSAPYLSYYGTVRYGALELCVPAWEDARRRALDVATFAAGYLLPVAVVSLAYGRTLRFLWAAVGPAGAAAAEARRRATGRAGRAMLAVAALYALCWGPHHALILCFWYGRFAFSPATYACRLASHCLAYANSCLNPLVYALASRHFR
# OX1R antag-1 = antagonists of human orexin 1 receptor (OX1R). 330,000 compounds, 1.8% hits. inhibition, % at 6.6 µM. OX1R-expressing cells, FRET antagonist read-out. AID 485270, 2010. Orexin/Hypocretin receptor type 1 (Homo sapiens), O43613; in the data active means inhibition mostly above about 38%, no sharp cut-off; inactive means mostly below about 40%
# OX1R antag-2 = OX1R (HCRTR1) antagonists, primary screen, fluorescence, CHO/OX1R cells, Fluo-8 calcium, orexin A. 330,000 compounds, 0.43% hits. AID 434989, 2010. Fluo-8 calcium fluorescence. inhibition, % at 5 µM. Orexin/Hypocretin receptor type 1 (Homo sapiens), O43613;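 active means inhibition above its plate's threshold, mean inhibition of all tested compounds on the plate plus 3 SD, cut at about 37% in these data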
# A number is an active result; i = inactive; nt = not tested or not shown. This is a sample that favours compounds with a hit; in the whole collection about 3.1% have one here.
SMILES,CHO parental Ca,GPR7 antagonist,GalR3 antag,OX1R antag-1,OX1R antag-2
Cc1cc(Br)cn2c(Cc3ccsc3)c(-c3cccc(Br)c3)nc12,nt,nt,i,nt,nt
COc1cc(C)nc(N2CCCC(C(=O)Nc3cccc(Cl)c3Cl)C2)n1 (centres undefined),i,16,i,i,i
CC1CCC(NC(=O)c2cccc(S(=O)(=O)N3CCN(c4ccccc4)CC3)c2)CC1 (centres undefined),i,nt,i,i,i
CC(=O)Nc1ccc(S(=O)(=O)NCC2CCN(C(=O)C(=O)c3cccs3)CC2)cc1,nt,nt,i,nt,nt
C=CCCC1CN(Cc2ccc(OC)cc2)S(=O)(=O)c2c(cccc2N2CCCC2)O1 (centres undefined),nt,nt,i,nt,nt
O=C(CN1C(=O)NC2(CCCCCC2)C1=O)Nc1ccc2c(c1)CCC2,i,70,i,i,i
CN(C)CCCNS(=O)(=O)c1ccc(N2CCC(c3ccc(Cl)cc3)=N2)cc1,i,41,i,i,i
CCOC(=O)NC1c2ccccc2Oc2ccccc21,70.2,i,i,i,i
CCc1ccc(OCCSc2nc3ccccc3n2CCC(=O)O)cc1,i,i,i,i,i
CCOC(=O)c1cnc(-n2[nH]c(C)c(Cc3ccccc3)c2=O)[nH]c1=O,i,17.0,i,i,i
CCOC(=O)N(C)C[C@H]1OCc2cnnn2CCCC(=O)N([C@H](C)CO)C[C@@H]1C,nt,nt,i,nt,nt
O=C(Nc1ncccn1)c1ccc(Cl)c([N+](=O)[O-])c1,i,i,i,26.1,i
Cc1ccccc1S(=O)(=O)N(C)C[C@@H]1OCc2cn(nn2)CCCC(=O)N([C@@H](C)CO)C[C@H]1C,nt,nt,i,nt,nt
COc1cc2c(cc1OC)C(c1ccccc1)N(C(=O)c1ccco1)CC2 (centres undefined),i,nt,i,33.0,i
COc1ccc(Br)cc1C(=O)Nc1cccc(-c2nnc(-c3ccco3)o2)c1,i,i,i,i,i
CC(NC(=O)C1CCN(Cc2ccc(Oc3ccccc3)cc2)CC1)c1cccc2ccccc12 (centres undefined),nt,nt,i,nt,nt
O=C(OCCNc1nc(-c2ccccc2)nc2ccccc12)c1cccnc1,i,i,i,48,i
C[C@@H]1CNCCN1c1ccc(N2CCS(=O)(=O)CC2)c(C#N)c1,nt,nt,i,nt,nt
O=C(Nc1ccccc1C(=O)N1CCN(c2ccccc2)CC1)c1ccco1,i,i,i,51,i
COC(=O)c1cc2c(c3c4cc(OC)ccc4n(S(=O)(=O)c4ccc(F)cc4)c13)C(=O)N(Cc1ccccc1)C2,nt,nt,i,nt,nt
Cc1cc2sc3ccccc3c(=O)c2c(C)c1O,i,i,i,69,i
CC(=O)Nc1nc(-c2ccc3c(c2)CCN3C(=O)C2CC2)c(C)s1,i,i,i,47.7,i
CC(C)c1ccc(NC(=O)C2Cc3c(-c4ccccc4Oc4ccccc4)ccnc3O2)cc1 (centres undefined),nt,nt,i,nt,nt
CSc1cccc(NC(=O)CN(C)S(=O)(=O)c2ccc(C)cc2)c1,i,i,i,78,51
CCOc1ccccc1OCC(=O)Nc1cccc(S(=O)(=O)N2CCCCCC2)c1,i,nt,i,i,i
SMILES,CHO parental Ca,GPR7 antagonist,GalR3 antag,OX1R antag-1,OX1R antag-2
O=C(NCCn1cc(SCc2ccccc2)c2ccccc21)c1c(F)cccc1F,70.0,i,nt,i,i
COC(=O)C1=C(C)N(Cc2ccc(Br)cc2)C(=S)NC1c1cccc(OC)c1 (centres undefined),nt,nt,i,nt,nt
COc1ccc(Nc2ccc(N3C(=O)CC(C)C3=O)cc2[N+](=O)[O-])cc1OC (centres undefined),i,i,i,40.1,i
COc1ccccc1C(=O)NCCn1ccc2ccccc21,i,i,i,69.8,i
Cc1ccc(Cn2c(C)c(C(=O)NCc3cccs3)sc2=O)cc1,nt,nt,i,nt,nt
CN1CCN(c2ccc(CNC(=O)C3Cc4c(-c5ccc(Cl)cc5)ccnc4O3)cc2)CC1 (centres undefined),nt,nt,i,nt,nt
COC(=O)c1ccc(/C=C/C(=O)OCC(=O)Nc2sccc2C(N)=O)cc1,i,nt,nt,56,i
O=C(c1ccc([N+](=O)[O-])s1)N1CCc2ccccc21,i,i,i,i,i
CC[C@@H](NC(=O)[C@H](Cc1ccccc1)NC(=O)CC[C@H]1O[C@@H](n2ccc(=O)[nH]c2=O)[C@H](O)[C@@H]1O)c1ccccc1,nt,nt,i,nt,nt
CCOC(=O)c1sc(NCCNc2nc(C)c(C(=O)OCC)s2)nc1C,i,nt,nt,i,i
CN(C)NC(=O)c1ccc([N+](=O)[O-])s1,i,i,i,67,i
CC(C)c1onc(C(=O)NC2CCCCC2)c1[N+](=O)[O-],i,18,i,i,i
COc1ccc(NC(=O)Cc2ccc(Cl)c(Cl)c2)cn1,i,i,i,i,i
N#CC1=C(N)N2C(=C(C#N)C1c1ccc(Br)cc1)Nc1ccccc12 (centres undefined),i,i,i,76.4,i
Cn1c(=O)c(C(=O)Nc2ncccc2O)c(O)c2ccccc21,48,i,i,i,i
OC(c1cc(C(F)(F)F)nc2c(Cl)cc(Cl)cc12)C1CCCCN1 (centres undefined),i,45.1,i,i,i
O=c1oc2ccccc2cc1-c1nc(-c2cccs2)cs1,i,i,i,50.7,i
CCOC1=C2CN(S(=O)(=O)c3ccc(C)cc3)[C@H](c3ccccc3)C[C@@H]2N(S(=O)(=O)c2ccc(C)cc2)[C@H](c2cccc(C)c2)C1,nt,nt,i,nt,nt
O=C(Nc1ccccc1F)c1ccc([N+](=O)[O-])s1,i,i,i,38,i
CCCn1cc(SCC(=O)NCc2ccco2)c2ccccc21,i,i,i,i,i
C=CCSc1nc(N)c2c(C)c(C)sc2n1,i,i,i,46.1,i
O=C(CSc1ccc2ccccc2c1)NC1CCCc2ccccc21 (centres undefined),i,i,i,70.7,i
CC(C)(C)N1C(=O)c2ccccc2NC(=O)C1C(=O)NCc1ccco1 (centres undefined),nt,nt,i,nt,nt
Oc1ccc(Br)cc1/C=N/NC(=S)NCCc1ccccc1,33.8,i,i,i,i
O=[N+]([O-])c1ccc(Sc2ncccn2)c([N+](=O)[O-])c1,i,i,i,67,i
CC1(C)CC[C@]2(C(=O)O)[C@H](O)C[C@]3(C)C(=CCC4[C@@]5(C)C[C@H](O)[C@H](O)[C@@](C)(CO)C5CC[C@]43C)[C@@H]2C1 (some centres undefined),73.6,nt,i,i,i
COc1ccc(CNC(=O)c2cccc(S(=O)(=O)N3CCN(c4ccc(F)cc4)CC3)c2)cc1,nt,nt,i,nt,nt

# Screens (PubChem)
